# Reference: the M2OR odorant receptor database
# Residue numbers refer to the chain shown, from its start.
# Tests used:
# Details in all cases: stereoisomer not certain
# [1] = test system: T1, OR2T3 R298C
# T1 sequence (whole entry): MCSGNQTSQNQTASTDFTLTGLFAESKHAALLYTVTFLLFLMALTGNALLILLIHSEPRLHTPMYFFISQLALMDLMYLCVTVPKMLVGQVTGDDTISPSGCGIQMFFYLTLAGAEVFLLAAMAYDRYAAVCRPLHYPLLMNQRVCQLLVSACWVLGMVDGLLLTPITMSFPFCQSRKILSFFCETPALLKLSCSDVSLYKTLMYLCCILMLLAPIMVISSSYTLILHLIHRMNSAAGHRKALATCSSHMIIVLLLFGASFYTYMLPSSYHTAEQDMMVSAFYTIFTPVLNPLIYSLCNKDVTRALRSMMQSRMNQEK
# How it was run: (§1)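 Whether a receptor–molecule pair is responsive (active) rests on the original authors' judgment that its measured signal was statistically different from baseline. Pairs without that judgment are non-responsive (inactive). Sources used varied assay methods, commonly transient luciferase assays in mammalian cell lines.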
# [2] = test system: T2, OR2T3 Y109H
# T2 sequence (whole entry): T1 sequence (whole entry) with Y109H, C298R
# How it was run: as §1
# [3] = target: T3, OR2T33 (Homo sapiens) (UniProt Q8NG76)
# T3 sequence (whole entry): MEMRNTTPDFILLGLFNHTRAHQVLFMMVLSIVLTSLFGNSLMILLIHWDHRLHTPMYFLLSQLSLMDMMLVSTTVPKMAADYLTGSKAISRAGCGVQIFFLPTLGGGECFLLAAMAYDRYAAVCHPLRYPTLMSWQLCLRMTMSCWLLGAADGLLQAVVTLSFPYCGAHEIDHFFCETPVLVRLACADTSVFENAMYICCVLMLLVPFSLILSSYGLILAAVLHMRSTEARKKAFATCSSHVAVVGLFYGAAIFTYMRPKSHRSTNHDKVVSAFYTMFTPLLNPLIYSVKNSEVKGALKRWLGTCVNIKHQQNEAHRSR
# How it was run: as §1
# [4] = target: T4, OR2T34 (Homo sapiens) (UniProt Q8NGX1)
# T4 sequence (whole entry): T1 sequence (whole entry) with Y109H, T202M, M204T, A214T, H239R, P267R, C298R
# How it was run: as §1
# [5] = target: T5, OR2T35 (Homo sapiens) (UniProt Q8NGX2)
# T5 sequence (whole entry): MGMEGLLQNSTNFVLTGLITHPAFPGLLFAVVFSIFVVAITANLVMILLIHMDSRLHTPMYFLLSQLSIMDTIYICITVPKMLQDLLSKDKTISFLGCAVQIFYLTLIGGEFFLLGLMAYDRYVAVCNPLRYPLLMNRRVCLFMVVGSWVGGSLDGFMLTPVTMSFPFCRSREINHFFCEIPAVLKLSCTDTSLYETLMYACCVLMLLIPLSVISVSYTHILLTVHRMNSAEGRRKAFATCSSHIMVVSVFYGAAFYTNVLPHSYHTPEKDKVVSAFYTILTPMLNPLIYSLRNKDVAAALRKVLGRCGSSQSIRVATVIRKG
# How it was run: as §1
# [6] = target: T6, OR2T4 (Homo sapiens) (UniProt Q8NH00)
# T6 sequence (whole entry): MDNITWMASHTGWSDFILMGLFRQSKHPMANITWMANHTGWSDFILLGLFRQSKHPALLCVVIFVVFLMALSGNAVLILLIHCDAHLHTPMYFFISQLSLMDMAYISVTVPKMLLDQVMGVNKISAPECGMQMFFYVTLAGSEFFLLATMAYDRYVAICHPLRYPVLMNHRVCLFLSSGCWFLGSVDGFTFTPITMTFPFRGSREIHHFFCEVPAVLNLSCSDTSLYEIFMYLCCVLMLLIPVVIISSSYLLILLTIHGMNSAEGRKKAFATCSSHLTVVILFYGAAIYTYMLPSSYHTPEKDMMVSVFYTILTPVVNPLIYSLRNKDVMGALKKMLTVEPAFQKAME
# How it was run: as §1
# [7] = target: T7, OR2T5 (Homo sapiens) (UniProt Q6IEZ7)
# T7 sequence (whole entry): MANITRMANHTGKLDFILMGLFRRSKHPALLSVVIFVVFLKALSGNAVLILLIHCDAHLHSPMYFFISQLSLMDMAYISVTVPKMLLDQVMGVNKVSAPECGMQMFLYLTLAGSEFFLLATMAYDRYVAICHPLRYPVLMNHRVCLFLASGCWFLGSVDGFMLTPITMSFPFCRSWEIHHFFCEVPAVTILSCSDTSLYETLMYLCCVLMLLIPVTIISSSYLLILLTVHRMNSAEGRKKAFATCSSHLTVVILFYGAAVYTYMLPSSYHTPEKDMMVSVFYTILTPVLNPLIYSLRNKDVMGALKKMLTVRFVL
# How it was run: as §1
# [8] = test system: T8, OR2T5 K13R K41M G45E
# T8 sequence (whole entry): T7 sequence (whole entry) with K13R, K41M, G45E
# How it was run: as §1
# [9] = test system: T9, OR2T5 K13R L134F
# T9 sequence (whole entry): T7 sequence (whole entry) with K13R, L134F
# How it was run: as §1
# [10] = target: T10, OR2T6 (Homo sapiens) (UniProt Q8NHC8)
# T10 sequence (whole entry): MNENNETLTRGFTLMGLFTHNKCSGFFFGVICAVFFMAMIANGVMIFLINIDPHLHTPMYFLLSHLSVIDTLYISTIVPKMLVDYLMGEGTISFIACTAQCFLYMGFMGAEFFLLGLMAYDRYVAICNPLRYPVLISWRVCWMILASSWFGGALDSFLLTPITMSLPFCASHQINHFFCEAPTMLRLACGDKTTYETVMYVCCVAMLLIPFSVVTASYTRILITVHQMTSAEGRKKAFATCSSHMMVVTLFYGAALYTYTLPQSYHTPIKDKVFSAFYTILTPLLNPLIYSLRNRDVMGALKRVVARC
# How it was run: as §1
# [11] = test system: T11, OR2T6 C23G
# T11 sequence (whole entry): T10 sequence (whole entry) with C23G
# How it was run: as §1
# [12] = test system: T12, OR2T7
# T12 sequence (whole entry): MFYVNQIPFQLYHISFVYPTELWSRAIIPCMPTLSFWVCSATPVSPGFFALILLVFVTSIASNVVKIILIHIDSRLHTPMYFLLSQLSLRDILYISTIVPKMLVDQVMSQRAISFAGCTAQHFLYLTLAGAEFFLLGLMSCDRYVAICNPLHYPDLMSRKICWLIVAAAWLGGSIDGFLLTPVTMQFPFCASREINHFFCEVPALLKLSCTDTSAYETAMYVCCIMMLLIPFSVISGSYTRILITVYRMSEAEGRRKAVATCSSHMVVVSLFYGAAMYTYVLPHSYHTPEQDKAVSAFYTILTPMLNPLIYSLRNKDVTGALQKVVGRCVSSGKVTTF
# How it was run: as §1
# [13] = target: T13, OR2T8 (Homo sapiens) (UniProt A6NH00)
# T13 sequence (whole entry): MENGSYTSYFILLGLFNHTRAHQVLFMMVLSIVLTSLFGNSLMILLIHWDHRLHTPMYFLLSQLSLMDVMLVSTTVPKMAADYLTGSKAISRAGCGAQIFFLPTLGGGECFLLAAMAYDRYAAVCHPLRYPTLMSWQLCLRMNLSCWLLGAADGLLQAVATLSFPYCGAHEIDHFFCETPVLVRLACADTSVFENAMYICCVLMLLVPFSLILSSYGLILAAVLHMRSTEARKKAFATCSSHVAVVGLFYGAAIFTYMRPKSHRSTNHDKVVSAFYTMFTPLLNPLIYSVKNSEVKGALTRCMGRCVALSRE
# How it was run: as §1
# [14] = target: T14, OR2V1 (Homo sapiens) (UniProt Q8NHB1)
# T14 sequence (whole entry): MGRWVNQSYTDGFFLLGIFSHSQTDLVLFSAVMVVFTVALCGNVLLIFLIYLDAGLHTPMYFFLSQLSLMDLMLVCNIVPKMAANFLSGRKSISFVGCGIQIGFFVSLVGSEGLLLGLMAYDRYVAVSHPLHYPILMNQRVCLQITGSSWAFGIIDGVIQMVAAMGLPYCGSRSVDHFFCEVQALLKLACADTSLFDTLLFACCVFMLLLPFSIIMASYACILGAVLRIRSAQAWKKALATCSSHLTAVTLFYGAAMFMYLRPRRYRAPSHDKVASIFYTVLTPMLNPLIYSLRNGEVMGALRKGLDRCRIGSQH
# How it was run: as §1
# [15] = target: T15, OR2V2 (Homo sapiens) (UniProt Q96R30)
# T15 sequence (whole entry): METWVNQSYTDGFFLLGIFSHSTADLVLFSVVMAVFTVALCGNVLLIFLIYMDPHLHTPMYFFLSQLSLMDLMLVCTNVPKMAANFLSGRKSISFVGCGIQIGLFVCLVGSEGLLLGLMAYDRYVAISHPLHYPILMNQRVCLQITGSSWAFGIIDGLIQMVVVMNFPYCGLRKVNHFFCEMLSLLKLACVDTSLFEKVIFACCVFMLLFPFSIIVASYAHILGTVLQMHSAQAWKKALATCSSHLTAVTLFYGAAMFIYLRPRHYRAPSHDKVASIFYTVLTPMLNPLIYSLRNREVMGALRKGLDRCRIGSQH
# How it was run: as §1
# [16] = target: T16, OR2W1 (Homo sapiens) (UniProt Q9Y3N9)
# T16 sequence (whole entry): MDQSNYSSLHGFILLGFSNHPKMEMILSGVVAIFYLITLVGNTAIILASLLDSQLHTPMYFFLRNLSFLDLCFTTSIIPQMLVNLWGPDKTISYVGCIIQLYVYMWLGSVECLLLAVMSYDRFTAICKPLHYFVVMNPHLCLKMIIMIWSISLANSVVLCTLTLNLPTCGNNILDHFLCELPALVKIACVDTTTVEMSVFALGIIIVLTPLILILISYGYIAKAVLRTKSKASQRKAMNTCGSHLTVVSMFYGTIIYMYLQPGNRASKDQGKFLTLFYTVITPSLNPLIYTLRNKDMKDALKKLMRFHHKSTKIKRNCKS
# How it was run: as §1
# [17] = test system: T17, OR2W1 G96V
# T17 sequence (whole entry): T16 sequence (whole entry) with G96V
# How it was run: as §1
# [18] = target: T18, OR2T7 (Homo sapiens) (UniProt P0C7T2)
# T18 sequence (whole entry): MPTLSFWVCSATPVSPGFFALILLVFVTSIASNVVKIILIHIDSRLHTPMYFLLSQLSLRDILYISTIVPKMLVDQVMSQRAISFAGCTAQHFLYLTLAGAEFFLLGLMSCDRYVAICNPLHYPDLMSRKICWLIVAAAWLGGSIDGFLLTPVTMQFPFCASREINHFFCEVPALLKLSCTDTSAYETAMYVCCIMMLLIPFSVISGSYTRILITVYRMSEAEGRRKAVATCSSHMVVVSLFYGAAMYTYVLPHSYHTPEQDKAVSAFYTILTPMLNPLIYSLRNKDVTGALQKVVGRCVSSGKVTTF
# How it was run: as §1
# 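Note: active if original authors judged signal statistically different from baseline.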
smiles,measurement,setting,value
CCC1OC(=O)C(O)=C1C (stereo not given),odorant receptor agonist call,[1],inactive
same,odorant receptor agonist call,[2],inactive
same,odorant receptor agonist call,[3],inactive
same,odorant receptor agonist call,[4],inactive
same,odorant receptor agonist call,[5],inactive
same,odorant receptor agonist call,[6],inactive
same,odorant receptor agonist call,[7],inactive
same,odorant receptor agonist call,[8],inactive
same,odorant receptor agonist call,[9],inactive
same,odorant receptor agonist call,[10],inactive
same,odorant receptor agonist call,[11],inactive
same,odorant receptor agonist call,[12],inactive
same,odorant receptor agonist call,[13],inactive
same,odorant receptor agonist call,[14],inactive
same,odorant receptor agonist call,[15],inactive
same,odorant receptor agonist call,[16],inactive
same,odorant receptor agonist call,[17],inactive
CCCCCC(S)C(C)CO (stereo not given),odorant receptor agonist call,[3],inactive
same,odorant receptor agonist call,[4],inactive
same,odorant receptor agonist call,[5],inactive
same,odorant receptor agonist call,[6],inactive
same,odorant receptor agonist call,[7],inactive
same,odorant receptor agonist call,[10],inactive
same,odorant receptor agonist call,[18],inactive
same,odorant receptor agonist call,[13],inactive
same,odorant receptor agonist call,[14],inactive
same,odorant receptor agonist call,[15],inactive
same,odorant receptor agonist call,[16],inactive
CCCCCC1COCCC1OC(C)=O (stereo not given),odorant receptor agonist call,[4],inactive
C=CCOC(=O)COCCC(C)C,odorant receptor agonist call,[4],inactive
CC=CC(=O)C1C(C)=CCCC1(C)C (stereo not given),odorant receptor agonist call,[4],active
CCCC(C)C(=O)OCC (stereo not given),odorant receptor agonist call,[4],inactive
CCC=C(C)C(O)CCCCC (stereo not given),odorant receptor agonist call,[4],inactive
Cc1ccc(C(C)C)cc1O,odorant receptor agonist call,[4],inactive
CC(C)CCCC(C)(C)O,odorant receptor agonist call,[4],inactive
